The values below come from article PMC11130662 (Heliyon, 2024).

Series [1] concerns HepG2 cells. As to the kind of experiment: In-vitro cytotoxicity MTT assay on HepG2 cell line. Type of series: cell-based, human. Conditions: 125 μg/ml, third day. Summed up:
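HepG2 monolayers in phenol-red-free DMEM with 10 % FCS, penicillin and streptomycin, grown 48 h at 37 °C/5 % CO2 to confluency. Test compound in DMSO at 25, 50, 75, 100, 125 µg; medium-only negative control with matched DMSO. After 48 h at 37 °C, MTT (5 mg/mL) added for 4 h, then DMSO-dissolved formazan read at 570/655 nm. Triplicate; viability relative to untreated cells.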
In general terms: Tetrazolium dyes change colour on reduction, which living cells bring about.

Series [2] deals with E. granulosus protoscoleces. Description: Protoscolicidal. Type of series: cell-based. Conditions: Echinococcus granulosus; for IC50: read-out: IC50 protoscolicidal activity; for viability at 25 µg/mL / viability at 50 µg/mL / viability at 75 µg/mL / viability at 100 µg/mL / viability at 125 µg/mL: read-out: viability of protoscoleces. Summed up:
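Protoscoleces came from hydatid cysts of naturally infected sheep, settled without centrifugation, washed three times in HBSS, and cultured in RPMI 1640 (12 mM HEPES, glutamine, antibiotics, amphotericin B, 10 % FCS, glucose). Within 10 days, ~500 protoscoleces in 20 ml medium received test compound at 25–125 µg/ml; DMSO control. Viability was scored by motility and 0.1 % trypan blue exclusion in 10 random fields (10X). Triplicate; IC50 by nonlinear regression.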

Series [3] deals with protoscoleces and metacestodes of Echinococcus granulosus. Conditions: cited from earlier work.

Usually IC50 stands for the point on the concentration scale where inhibition reaches its midpoint. The viability is a per cent measure of how many cells are alive, often set against a control.

In brackets after ≈: the same amount, converted by molar mass.

`Cc1ccc(NC(=O)c2cc([N+](=O)[O-])cc([N+](=O)[O-])c2)cc1` [Compound 6, 3,5-dinitro-N-p-tolylbenzamide]: in series [1], the “cell survival rate of HepG2” value was 36%. In addition, in series [2], the IC50 worked out at 77 µg/mL (≈ 256 µM), the viability at 25 µg/mL stood at 72.6%, the viability at 50 µg/mL worked out at 66.6% and the viability at 75 µg/mL turned out to be 53.6%. For the same compound, in series [2], the viability at 100 µg/mL turned out to be 43% and the viability at 125 µg/mL was determined as 32.3%.
As to `Cc1ccc(NC(=O)c2cccc3ccccc23)cc1` [Compound 10, N-p-tolyl-1-naphthamide], the “cell survival rate of HepG2” value in series [1] amounted to 40%. In series [2], the IC50 was 29.5 µg/mL (≈ 113 µM), the viability at 25 µg/mL is 47.3%, the viability at 50 µg/mL was determined as 20% and the viability at 75 µg/mL amounted to 10.3%. Also, in series [2], the viability at 100 µg/mL worked out at 0% and the viability at 125 µg/mL came to 0%.
For the compound `Cc1ccc(NC(=O)c2ccc(OC(F)(F)F)cc2)cc1` [Compound 16, N-p-tolyl-4-(trifluoromethoxy)benzamide], the “cell survival rate of HepG2” value in series [1] turned out to be 38%. Besides, in series [2], the 50% inhibitory concentration (IC50) turned out to be 66.5 µg/mL (≈ 225 µM), the viability at 25 µg/mL is 72.6%, the viability at 50 µg/mL was determined as 62.6% and the viability at 75 µg/mL came out at 45.3%. Besides, in series [2], the viability at 100 µg/mL was 39.6% and the viability at 125 µg/mL came out at 30%.
With `CCCCCc1ccc(C(=O)Nc2ccc(C)cc2)cc1` [Compound 18, 4-pentyl-N-p-tolylbenzamide], in series [1], the “cell survival rate of HepG2” value is “approximately 54%”. In series [2], the IC50 was 45 µg/mL (≈ 160 µM), the viability at 25 µg/mL was found to be 63.3%, the viability at 50 µg/mL was determined as 49.6% and the viability at 75 µg/mL turned out to be 38.3%. In series [2], the viability at 100 µg/mL is 29% and the viability at 125 µg/mL came to 21%.
`Cc1ccc(NC(=O)c2c(F)c(F)c(F)c(F)c2F)cc1` [Compound 20, 2,3,4,5,6-pentafluoro-N-p-tolylbenzamide]: the “cell survival rate of HepG2” value in series [1] was found to be 32%. In series [2], the IC50 was found to be 39.5 µg/mL (≈ 131 µM), the viability at 25 µg/mL turned out to be 54.3%, the viability at 50 µg/mL came to 50.6% and the viability at 75 µg/mL is 18.3%. In addition, in series [2], the viability at 100 µg/mL was 9.6% and the viability at 125 µg/mL amounted to 0%.
As to `CC(=O)Oc1ccccc1C(=O)Nc1ncc([N+](=O)[O-])s1` [Nitazoxanide], in series [3], the antiechinococcal activity entry is listed as “potent antiechinococcal activity”.
